Experimental data from different studies.
Each line is one published result; the experiments were not run side by side.
Target: Serine/threonine-protein kinase 3 (STK3, Homo sapiens, UniProt Q13188)
Residues used in one study (Q13188 1-491): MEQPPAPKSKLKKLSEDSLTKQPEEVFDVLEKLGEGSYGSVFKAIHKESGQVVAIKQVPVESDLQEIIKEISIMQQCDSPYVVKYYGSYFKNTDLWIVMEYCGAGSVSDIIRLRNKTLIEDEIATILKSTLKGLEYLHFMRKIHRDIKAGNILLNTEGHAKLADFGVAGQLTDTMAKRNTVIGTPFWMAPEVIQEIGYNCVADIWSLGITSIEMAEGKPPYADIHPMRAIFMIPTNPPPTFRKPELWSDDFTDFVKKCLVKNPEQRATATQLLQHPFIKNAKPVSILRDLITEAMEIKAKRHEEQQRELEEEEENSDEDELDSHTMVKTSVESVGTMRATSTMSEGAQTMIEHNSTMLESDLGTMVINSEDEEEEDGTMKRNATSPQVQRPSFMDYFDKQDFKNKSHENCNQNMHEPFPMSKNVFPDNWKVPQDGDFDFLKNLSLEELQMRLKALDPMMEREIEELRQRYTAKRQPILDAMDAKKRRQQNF

| Compound | test | setting | remaining binding [%] |
| --- | --- | --- | --- |
| O=C(Nc1cccnn1)N1CC(C/C=C/c2cncc(Oc3ccc(C(F)(F)F)cn3)n2)C1 | cell-free assay, competition with immobilised ligand | 1 µM | 80 |
| O=C(Nc1c[nH]nc1C(=O)NC1CCNCC1)c1cc(F)cc(F)c1 | binding, competition with immobilised ligand | 1 µM | 100 |
| CN(C)c1nccc(-c2cnn3ncccc23)n1 | binding | 1 µM | 100 |
| Nc1ncc2c(n1)-c1c([nH]c3ccc(C#CC4CC4)cc13)CCCC2 | binding, competition with immobilised ligand | 1 µM | 87 |
| COc1ccc2c(c1)O[C@@H](c1ccc(OC)c(OC)c1)C[C@H]2NC(=O)C1(c2ccc3c(c2)OC(F)(F)O3)CC1 | cell-free assay, competition with immobilised ligand | 1 µM | 96 |
| O=C(NCCCN1CCOCC1)c1ccc(Nc2nccc(-c3cc4ccccc4s3)n2)cc1 | binding, competition with immobilised ligand | 1 µM | 88 |
| FC(F)(F)Oc1cccc(-c2cnc3ccc(-c4ccncc4)nn23)c1 | cell-free assay, competition with immobilised ligand | 5 µM | 58 |
| CC(C)(O)c1cncc(-c2nc3ccc(F)cc3n2C2CC2)c1 | cell-free assay, competition with immobilised ligand | 1 µM | 100 |
| Cc1cnn2ncc(-c3ccnc(N(C)C)n3)c2c1 | binding | 1 µM | 100 |
| O=C(c1ccc(Nc2nccc(-c3cc4ccccc4s3)n2)cc1)N1CCC(N2CCCC2)CC1 | binding, competition with immobilised ligand | 1 µM | 100 |
| CCN1CCN(Cc2ccc(C(=O)Nc3ccc(C)c(Oc4ccc5c(c4)CC(=O)N5)c3)cc2C(F)(F)F)CC1 | binding, competition with immobilised ligand | 1 µM | 14 |
| CN(CCCC(F)(F)F)c1nccc(-c2cnn3ncccc23)n1 | binding | 1 µM | 100 |
| C[C@@H](c1ccc(-n2cnc3c(N)ncnc32)cc1)N1CCc2nn(C)c(Cc3ccccc3)c2C1=O | binding, competition with immobilised ligand | 0.1 µM | 74 |
| C[C@H](c1ccc(F)cc1)N(Cc1cccc(C(=O)O)c1)C(=O)c1cnc2ccccc2c1 | cell-free assay, competition with immobilised ligand | 1 µM | 100 |
| N[C@@H]1CCN(c2nccc(-c3cnn4ncccc34)n2)C1 | binding | 1 µM | 98 |
| O=C(O)c1cc(-c2ccc(C3CCNCC3)cc2)c2ccc(-c3ccc(C(F)(F)F)cc3)cc2c1 | cell-free assay, competition with immobilised ligand | 1 µM | 100 |
| C[C@@H]1CCN(c2nccc(-c3cnn4ncccc34)n2)C1 | binding | 1 µM | 100 |
| Cc1c(NC(=O)c2cc(C(N)=O)nc3cc(F)ccc23)c(C(F)(F)F)nn1Cc1ccc(C#N)cc1 | cell-free assay, competition with immobilised ligand | 1 µM | 96 |
| F[C@@H]1CCN(c2nccc(-c3cnn4ncccc34)n2)C1 | binding | 1 µM | 100 |
| O=C(c1ccc(Nc2ncc(Cl)c(-c3ccc(Cl)s3)n2)cc1)N1CCC(N2CCCC2)CC1 | binding, competition with immobilised ligand | 1 µM | 16 |
| c1cnn2ncc(-c3ccnc(N4CCC45COC5)n3)c2c1 | binding | 1 µM | 81 |
| COc1cnc(Nc2cccc(S(N)(=O)=O)c2)nc1N1CCN(c2ccccc2)C(=O)C1 | binding, competition with immobilised ligand | 1 µM | 98 |
